ChEMBL document CHEMBL4270565, “Design, synthesis and antimicrobial evaluation of propylene-tethered ciprofloxacin-isatin hybrids” (Eur J Med Chem, 2018)
Values after ≈ are worked out from the molar mass of the structure shown.

Columns and labels:
[1] = test system: Staphylococcus epidermidis; experiment: Antibacterial activity against methicillin-sensitive Staphylococcus epidermidis ATCC 12228 after 18 to 24 hrs by two-fold serial dilution method; type: functional
Procedure, shortened: (§1)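 Agar two-fold dilution MIC. Compounds were dissolved in 0.1 N NaOH and water, then serially diluted in melted Mueller-Hinton agar, with top concentrations starting at 128. Plates were inoculated at about 10 cfu and incubated at 35 °C for 18–24 h. MIC was taken as the lowest concentration giving 90% inhibition of growth.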

[2] = test system: Staphylococcus epidermidis; experiment: Antibacterial activity against methicillin-resistant Staphylococcus epidermidis 13-3 after 18 to 24 hrs by two-fold serial dilution method; type: functional
Procedure, shortened: (§2)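 Agar two-fold serial dilution in Mueller-Hinton agar. Strains came from the Chinese Center for Disease Control and Prevention. Compounds were dissolved in 0.1 N NaOH and water, then diluted in melted agar to final levels stepping down from 128. Plates were inoculated with bacterial cfu and incubated at 35 C for 18–24 h. MIC is the lowest concentration giving 90% growth inhibition.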

Staphylococcus aureus [3] = experiment: Antibacterial activity against methicillin-sensitive Staphylococcus aureus ATCC 29213 after 18 to 24 hrs by two-fold serial dilution method; type: functional; procedure, shortened: as §2
Staphylococcus aureus [4] = experiment: Antibacterial activity against methicillin-resistant Staphylococcus aureus ATCC 33591 after 18 to 24 hrs by two-fold serial dilution method; type: functional; procedure, shortened: as §2
Enterococcus faecalis [5] = experiment: Antibacterial activity against Enterococcus faecalis ATCC 29212 after 18 to 24 hrs by two-fold serial dilution method; type: functional; procedure, shortened: as §1
Enterococcus faecalis [6] = experiment: Antibacterial activity against Enterococcus faecalis ATCC 51299 after 18 to 24 hrs by two-fold serial dilution method; type: functional; procedure, shortened: as §1
Enterococcus faecium [7] = experiment: Antibacterial activity against Enterococcus faecium ATCC 700221 after 18 to 24 hrs by two-fold serial dilution method; type: functional; procedure, shortened: as §1
Enterococcus faecium [8] = experiment: Antibacterial activity against Enterococcus faecium 13-7 after 18 to 24 hrs by two-fold serial dilution method; type: functional; procedure, shortened: as §1
Escherichia coli [9] = experiment: Antibacterial activity against extended-spectrum beta-lactamase deficient Escherichia coli ATCC 25922 after 18 to 24 hrs by two-fold serial dilution method; type: functional; procedure, shortened: as §1
Escherichia coli [10] = experiment: Antibacterial activity against extended-spectrum beta-lactamase harboring Escherichia coli ATCC 35218 after 18 to 24 hrs by two-fold serial dilution method; type: functional; procedure, shortened: as §2
Klebsiella pneumoniae [11] = experiment: Antibacterial activity against extended-spectrum beta-lactamase harboring Klebsiella pneumoniae ATCC 700603 after 18 to 24 hrs by two-fold serial dilution method; type: functional; procedure, shortened: as §2
Klebsiella pneumoniae [12] = experiment: Antibacterial activity against extended-spectrum beta-lactamase deficient Klebsiella pneumoniae 15-2 after 18 to 24 hrs by two-fold serial dilution method; type: functional; procedure, shortened: as §1
Pseudomonas aeruginosa = experiment: Antibacterial activity against Pseudomonas aeruginosa ATCC 27853 after 18 to 24 hrs by two-fold serial dilution method; type: functional; procedure, shortened: as §1
[13] = test system: Acinetobacter calcoaceticus; experiment: Antibacterial activity against Acinetobacter calcoaceticus ATCC 19606 after 18 to 24 hrs by two-fold serial dilution method; type: functional; procedure, shortened: as §1
Enterobacter cloacae = experiment: Antibacterial activity against Enterobacter cloacae ATCC 43560 after 18 to 24 hrs by two-fold serial dilution method; type: functional
Klebsiella aerogenes = experiment: Antibacterial activity against Enterobacter aerogenes ATCC 13048 after 18 to 24 hrs by two-fold serial dilution method; type: functional; procedure, shortened: as §1
Serratia marcescens = experiment: Antibacterial activity against Serratia marcescens ATCC 21074 after 18 to 24 hrs by two-fold serial dilution method; type: functional; procedure, shortened: as §1
Morganella morganii = experiment: Antibacterial activity against Morganella morganii ATCC 25830 after 18 to 24 hrs by two-fold serial dilution method; type: functional; procedure, shortened: as §1
Providencia rettgeri = experiment: Antibacterial activity against Providencia rettgeri ATCC 31052 after 18 to 24 hrs by two-fold serial dilution method; type: functional; procedure, shortened: as §1
Proteus vulgaris = experiment: Antibacterial activity against Proteus vulgaris ATCC 29905 after 18 to 24 hrs by two-fold serial dilution method; type: functional; procedure, shortened: as §1
Proteus mirabilis = experiment: Antibacterial activity against Proteus mirabilis 13-1 after 18 to 24 hrs by two-fold serial dilution method; type: functional; procedure, shortened: as §1
[14] = test system: Stenotrophomonas maltophilia; experiment: Antibacterial activity against Stenotrophomonas maltophilia ATCC 13636 after 18 to 24 hrs by two-fold serial dilution method; type: functional; procedure, shortened: as §1
Citrobacter freundii = experiment: Antibacterial activity against extended-spectrum beta-lactamase harboring Citrobacter freundii ATCC 43864 after 18 to 24 hrs by two-fold serial dilution method; type: functional; procedure, shortened: as §2
[15] = test system: Mycobacterium tuberculosis; experiment: Antimycobacterial activity against Mycobacterium tuberculosis H37Rv after 7 days; type: functional; conditions: 168 h
Procedure, shortened: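 Rapid direct susceptibility test in 48-well plates. Two-fold dilutions of compound from DMSO stocks were mixed with an equal volume of bacterial suspension. Medium-only wells served as growth controls and water-only wells as no-growth controls. Plates were sealed and held at 37 C in a humid box, and controls were checked at 3 days. MIC (90% growth inhibition) was read visually by high-magnification observation of the cells and re-read at 7 days.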

[16] = Cytotoxicity against African green monkey Vero cells assessed as reduction in cell viability after 72 hrs by MTT assay; type: cell-based; conditions: chlorocebus sabaeus
Procedure, shortened: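 VERO cells were kept in MEM with Earle's salts and 10% FBS at 37 °C, 5% CO2. They were seeded in 96-well plates and allowed to recover for 24 h. Cells were then exposed to compounds in DMSO over a series from 1000 down to 4 for 72 h. Viability was read by MTT, and CC50 was calculated by Bliss analysis.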

Staphylococcus aureus [17] = experiment: Potency index, ratio of ciprofloxacin MIC90 to compound MIC90 for methicillin-sensitive Staphylococcus aureus ATCC 29213; type: functional
[18] = test system: Staphylococcus epidermidis; experiment: Potency index, ratio of ciprofloxacin MIC90 to compound MIC90 for methicillin-sensitive Staphylococcus epidermidis ATCC 12228; type: functional
Enterococcus faecalis [19] = experiment: Potency index, ratio of ciprofloxacin MIC90 to compound MIC90 for Enterococcus faecalis ATCC 29212; type: functional
Enterococcus faecalis [20] = experiment: Potency index, ratio of ciprofloxacin MIC90 to compound MIC90 for Enterococcus faecalis ATCC 51299; type: functional
Staphylococcus aureus [21] = experiment: Potency index, ratio of levofloxacin MIC90 to compound MIC90 for methicillin-sensitive Staphylococcus aureus ATCC 29213; type: functional
[22] = test system: Staphylococcus epidermidis; experiment: Potency index, ratio of levofloxacin MIC90 to compound MIC90 for methicillin-sensitive Staphylococcus epidermidis ATCC 12228; type: functional
Enterococcus faecalis [23] = experiment: Potency index, ratio of levofloxacin MIC90 to compound MIC90 for Enterococcus faecalis ATCC 29212; type: functional
Enterococcus faecalis [24] = experiment: Potency index, ratio of levofloxacin MIC90 to compound MIC90 for Enterococcus faecalis ATCC 51299; type: functional
[25] = Cmax in ICR mouse at 50 mg/kg, po administered as single dose by HPLC analysis; type: ADME, organism-based; set-up: dose 50 mg/kg, route oral; conditions: in vivo
Procedure, shortened: (§3)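 Mice (3 per group), fasted overnight, given a single oral dose of 50 mg/kg as a suspension in 0.5% CMC. Jugular vein blood taken at 0.25, 0.5, 1, 2, 4, 6, 8 and 24 h. Serum proteins precipitated with acetonitrile and centrifuged; the dried supernatant was redissolved in acetonitrile for HPLC. PK parameters were derived directly from the concentration–time data.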

[26] = Tmax in ICR mouse at 50 mg/kg, po administered as single dose by HPLC analysis; type: ADME, organism-based; conditions: in vivo; procedure, shortened: as §3
[27] = AUC (0 to infinity) in ICR mouse at 50 mg/kg, po administered as single dose by HPLC analysis; type: ADME, organism-based; set-up: dose 50 mg/kg, route oral, time infinity; conditions: in vivo; procedure, shortened: as §3
[28] = Elimination half life in ICR mouse at 50 mg/kg, po administered as single dose by HPLC analysis; type: ADME, organism-based; conditions: in vivo, read-out: beta t1/2 (converted)
[29] = Half life in mouse microsomes; type: ADME, Microsome

SMILES	MIC90 [1] [µg/mL]	MIC90 [2] [µg/mL]	MIC90 (Staphylococcus aureus [3]) [µg/mL]	MIC90 (Staphylococcus aureus [4]) [µg/mL]	MIC90 (Enterococcus faecalis [5]) [µg/mL]	MIC90 (Enterococcus faecalis [6]) [µg/mL]	MIC90 (Enterococcus faecium [7]) [µg/mL]	MIC90 (Enterococcus faecium [8]) [µg/mL]	MIC90 (Escherichia coli [9]) [µg/mL]	MIC90 (Escherichia coli [10]) [µg/mL]	MIC90 (Klebsiella pneumoniae [11]) [µg/mL]	MIC90 (Klebsiella pneumoniae [12]) [µg/mL]	MIC90 (Pseudomonas aeruginosa) [µg/mL]	MIC90 [13] [µg/mL]	MIC90 (Enterobacter cloacae) [µg/mL]	MIC90 (Klebsiella aerogenes) [µg/mL]	MIC90 (Serratia marcescens) [µg/mL]	MIC90 (Morganella morganii) [µg/mL]	MIC90 (Providencia rettgeri) [µg/mL]	MIC90 (Proteus vulgaris) [µg/mL]	other results
CCO/N=C1\C(=O)N(CCCN2CCN(c3cc4c(cc3F)c(=O)c(C(=O)OCCCN3C(=O)/C(=N/OCC)c5ccccc53)cn4C3CC3)CC2)c2ccccc21	64 (≈ 80.8 µM)	128 (≈ 162 µM)	128 (≈ 162 µM)	> 128	64 (≈ 80.8 µM)	> 128	> 128	> 128	8 (≈ 10.1 µM)	32 (≈ 40.4 µM)	64 (≈ 80.8 µM)	64 (≈ 80.8 µM)	64 (≈ 80.8 µM)	> 128	64 (≈ 80.8 µM)	64 (≈ 80.8 µM)	> 128	64 (≈ 80.8 µM)	128 (≈ 162 µM)	128 (≈ 162 µM)	MIC90 (Proteus mirabilis): 64 µg/mL (≈ 80.8 µM); MIC90 [14]: > 128 µg/mL; MIC90 (Citrobacter freundii): 128 µg/mL (≈ 162 µM); MIC90 [15]: 25 µg/mL (≈ 31.6 µM); CC50 at 72 h [16]: 32 µg/mL (≈ 40.4 µM)
CO/N=C1\C(=O)N(CCCN2CCN(c3cc4c(cc3F)c(=O)c(C(=O)O)cn4C3CC3)CC2)c2ccc(C)cc21	0.06 (≈ 0.107 µM)	1 (≈ 1.78 µM)	0.06 (≈ 0.107 µM)	0.06 (≈ 0.107 µM)	0.5 (≈ 0.89 µM)	0.5 (≈ 0.89 µM)	2 (≈ 3.56 µM)	8 (≈ 14.2 µM)	≤ 0.03	≤ 0.03	0.25 (≈ 0.445 µM)	≤ 0.03	0.5 (≈ 0.89 µM)	0.25 (≈ 0.445 µM)	≤ 0.03	≤ 0.03	0.06 (≈ 0.107 µM)	≤ 0.03	≤ 0.03	≤ 0.03	MIC90 (Proteus mirabilis): ≤ 0.03 µg/mL; MIC90 [14]: ≤ 0.03 µg/mL; MIC90 (Citrobacter freundii): ≤ 0.03 µg/mL; Ratio (Staphylococcus aureus [17]): 2 - 64; Ratio [18]: 2 - 64; Ratio (Enterococcus faecalis [19]): 2 - 64; Ratio (Enterococcus faecalis [20]): 2 - 64; Ratio (Staphylococcus aureus [21]): 2 - 64; Ratio [22]: 2 - 64; Ratio (Enterococcus faecalis [23]): 2 - 64; Ratio (Enterococcus faecalis [24]): 2 - 64; MIC90 [15]: 0.78 µg/mL (≈ 1.39 µM); CC50 at 72 h [16]: 256 µg/mL (≈ 456 µM); Cmax [25]: 832 ng/mL; Tmax [26]: 1.2 h; AUC(0-inf) [27]: 2860 ng·h/mL; half-life [28]: 3.3 h; half-life [29]: 0.283 h
